What all share (format): ADME, organism-based
The species named for data set [1] is Rattus norvegicus. Nature of the data set: […] determined in faces of rat followed by […] of chelating agent. Particulars: in vivo, iv. The gist of the method: (§1)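 Normal rats. Storage iron was labelled with [⁵⁹Fe]ferritin, given im as 1 mL in sterile normal saline (0.2–0.4 μCi ⁵⁹Fe/mL, 40 μg ferritin iron). The ferritin was prepared in vivo from [⁵⁹Fe]citrate in iron-dextran-loaded rats. Chelator was given separately afterwards, 40 mg im as aqueous solution. Blood, liver, spleen and kidney were gamma-counted. Stool and urine were collected separately in metabolic cages. Results are percent of injected ⁵⁹Fe.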

In data set [2] the test system is Rattus norvegicus. Put plainly: % distribution of the radioiron in rat liver followed by intravenous injection of chelating agent. The following applies: in vivo.
The subject of data set [3] is Rattus norvegicus. Nature of the data set: % distribution of the radioiron in rat spleen followed by intravenous injection of chelating agent. Particulars: in vivo.
The subject of data set [4] is Rattus norvegicus. Nature of the data set: % distribution of the radioiron in blood of rat followed by intravenous injection of chelating agent. The following applies: in vivo.
For data set [5], the species on record is Rattus norvegicus. Nature of the data set: […] determined in urine of rat followed by […] of chelating agent. The following applies: in vivo, iv. A digest of the protocol:
as §1

Data set [6] concerns Rattus norvegicus. Nature of the data set: % distribution of the radioiron in rat kidney followed by intravenous injection of chelating agent. The following applies: in vivo.
Data set [7] has as its system Rattus norvegicus. Put plainly: % excretion of radioiron determined in feces of rat followed by intravenous injection of transferrin pre-incubated with 10 mg of chelating agent. Particulars: in vivo. The gist of the method:
(§2)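 Normal rats. Fresh rat plasma was labelled with ⁵⁹FeCl₃ plus excess citrate (citrate:Fe >50:1; final 0.5 μCi ⁵⁹Fe/mL). It was preincubated with 10 mg chelating agent and 1 mL was injected iv. Blood (1 mL), weighed liver portions, and whole spleen and kidney were counted in a well-type gamma counter. Feces and urine were collected separately in metabolic cages. Results are percent of injected ⁵⁹Fe ± SD.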

Data set [8] relates to Rattus norvegicus. Put plainly: % distribution of the radioiron in rat liver followed by intravenous injection of transferrin preincubated with 10 mg of chelating agent. Particulars: in vivo. A digest of the protocol:
as §2

Data set [9] concerns Rattus norvegicus. Put plainly: % distribution of the radioiron in blood of rats followed by intravenous injection of transferrin pre-incubated with 10 mg of chelating agent. Particulars: in vivo. A digest of the protocol: as §2
For data set [10], the system named is Rattus norvegicus. Nature of the data set: % distribution of the radioiron in rat spleen followed by intravenous injection of transferrin pre-incubated with 10 mg of chelating agent. Particulars: in vivo. The gist of the method: as §2
Data set [11] deals with Rattus norvegicus. Put plainly: % distribution of the radioiron in rat kidney followed by intravenous injection of transferrin pre-incubated with 10 mg of chelating agent. The following applies: in vivo. The gist of the method: as §2
For data set [12], the system named is Rattus norvegicus. Nature of the data set: % excretion of radioiron determined in urine of rat followed by intravenous injection of transferrin preincubated with 10 mg of chelating agent. Particulars: in vivo. The gist of the method: as §2

This passage reports Distribution results from ChEMBL document CHEMBL1122337, “Syntheses of iron bis(pyridoxal isonicotinoylhydrazone)s and the in vivo iron-removal properties of some pyridoxal derivatives” (J Med Chem, 1983).

`Cc1ncc(CO)c(/C=N/NC(=O)OC(C)(C)C)c1O`: the Distribution in the data set listed under Rattus norvegicus [1] is reported as 7.3%; in the data set with Rattus norvegicus [2], 63.2%; with Rattus norvegicus [3], 0.55%; with Rattus norvegicus [4] it was 19.4%; in the data set listed under Rattus norvegicus [5] it was 0.08%; with Rattus norvegicus [6] it was 0.4%.
With `Cc1ncc(CO)c(/C=N/NC(=O)c2ccncc2)c1O` [PYRIDOXAL ISONICOTINOYL HYDRAZONE], the Distribution in the data set filed under Rattus norvegicus [1] is 12%; with Rattus norvegicus [7] it was 32.8%; in the data set with Rattus norvegicus [8] it was 9.6%; in the data set with Rattus norvegicus [9], 32%; with Rattus norvegicus [10] it was 0.4%; with Rattus norvegicus [2], 78.7%. For the same compound, the Distribution with Rattus norvegicus [3] turned out to be 0.5%; with Rattus norvegicus [11] it was 0.6%; in the data set on Rattus norvegicus [4] it was 2.3%; in the data set listed under Rattus norvegicus [5], 0.05%; in the data set on Rattus norvegicus [6] it was 0.3%; in the data set with Rattus norvegicus [12], 4.3%.
Regarding `CC(=O)OCc1cnc(C)c(O)c1/C=N\NC(=O)c1ccncc1`, the Distribution in the data set with Rattus norvegicus [7] came to 10.4%; in the data set with Rattus norvegicus [8], 15.7%; in the data set with Rattus norvegicus [9] it was 31.7%; in the data set with Rattus norvegicus [10] it was 0.6%; in the data set on Rattus norvegicus [11] it was 0.8%; with Rattus norvegicus [12] it was 0.8%.
With `Cc1csc(N/N=C/c2c(CO)cnc(C)c2O)n1`, the Distribution in the data set listed under Rattus norvegicus [1] was determined as 6.5%; with Rattus norvegicus [2], 60.2%; with Rattus norvegicus [3], 0.8%; in the data set on Rattus norvegicus [4] it was 19.1%; in the data set listed under Rattus norvegicus [5], 0.01%; in the data set with Rattus norvegicus [6], 0.4%.
Take `Cc1ncc(CO)c(/C=N/NC(=O)c2cccnc2)c1O`: the Distribution with Rattus norvegicus [7] is recorded as 6%; in the data set with Rattus norvegicus [8], 16.2%; with Rattus norvegicus [9], 39.6%; in the data set with Rattus norvegicus [10], 0.9%; in the data set with Rattus norvegicus [11] it was 1%; in the data set with Rattus norvegicus [12], 0.3%.
Consider `Cc1ncc(CO)c(/C=N/NC(=O)c2ccnc3ccccc23)c1O`, for which the Distribution is 6.8% in the data set on Rattus norvegicus [7]; 12.6% in the data set on Rattus norvegicus [8]; 27.9% in the data set on Rattus norvegicus [9]; 0.6% in the data set with Rattus norvegicus [10]; 1% in the data set with Rattus norvegicus [11]; 0.4% with Rattus norvegicus [12].
On to `Cc1ncc(CO)c(/C=N/Nc2nc(-c3ccccc3)cs2)c1O`, for which the Distribution turned out to be 8.2% in the data set filed under Rattus norvegicus [1]; 66.7% with Rattus norvegicus [2]; 0.6% in the data set with Rattus norvegicus [3]; 19.6% in the data set with Rattus norvegicus [4]; 0.04% in the data set listed under Rattus norvegicus [5]; 0.5% in the data set on Rattus norvegicus [6].
Take `CC(=O)N(O)CCCCCNC(=O)CCC(=O)N(O)CCCCCNC(=O)CCC(=O)N(O)CCCCCN` [DEFEROXAMINE]: the Distribution in the data set filed under Rattus norvegicus [1] is reported as 15.5%; in the data set on Rattus norvegicus [7] it was 18.7%; in the data set with Rattus norvegicus [8] it was 3%; in the data set with Rattus norvegicus [9], 7.4%; in the data set on Rattus norvegicus [10] it was 0.2%; with Rattus norvegicus [2], 71.3%. Besides, the Distribution amounted to 0.4% in the data set on Rattus norvegicus [3]; 0.6% in the data set with Rattus norvegicus [11]; 1.8% in the data set on Rattus norvegicus [4]; 0.08% in the data set listed under Rattus norvegicus [5]; 0.3% with Rattus norvegicus [6]; 62.9% in the data set on Rattus norvegicus [12].
Consider `COc1ccc(COC(=O)N/N=C/c2c(CO)cnc(C)c2O)cc1`, for which the Distribution with Rattus norvegicus [7] worked out at 3.3%; in the data set with Rattus norvegicus [8] it was 14.7%; in the data set with Rattus norvegicus [9], 27%; with Rattus norvegicus [10], 0.6%; in the data set on Rattus norvegicus [11] it was 0.8%; in the data set with Rattus norvegicus [12], 0.02%.
For `Cc1ncc(CO)c(/C=N/NC(N)=O)c1O`, the Distribution came out at 4.1% in the data set filed under Rattus norvegicus [1]; 82.4% in the data set on Rattus norvegicus [2]; 1% in the data set with Rattus norvegicus [3]; 12.3% in the data set with Rattus norvegicus [4]; 0.09% in the data set listed under Rattus norvegicus [5]; 0.3% in the data set on Rattus norvegicus [6].
Take `CCOC(=O)N/N=C/c1c(CO)cnc(C)c1O`: the Distribution in the data set listed under Rattus norvegicus [1] turned out to be 8.6%; with Rattus norvegicus [2], 63.8%; in the data set with Rattus norvegicus [3], 0.7%; with Rattus norvegicus [4], 19%; in the data set listed under Rattus norvegicus [5] it was 0.03%; in the data set on Rattus norvegicus [6], 0.4%.
